Results reported in ChEMBL document CHEMBL2069258, “Novel phosphoramidate prodrugs of N-acetyl-(D)-glucosamine with antidegenerative activity on bovine and human cartilage explants” (J Med Chem, 2012).

Key:
[1] = Cytotoxicity against bovine articular chondrocytes assessed as cell viability at 0.1 mM by MTT assay relative to control; design: species or system Bos taurus; conditions: cattle, read-out: Activity
Method in brief: (§1)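 Chondrocyte monolayers tested in parallel with the explant work. Viability measured by MTT and expressed as percent of untreated cells (no compound = 100%). Mean and SE over n experiments, each in triplicate.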

[2] = Cytotoxicity against bovine articular chondrocytes assessed as cell viability at 1 mM by MTT assay relative to control; design: species or system Bos taurus; conditions: cattle, read-out: Activity
Method in brief: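 Chondrocyte monolayer cultures exposed to compound in parallel with the explant experiments. Viability read by MTT, as percent of untreated control cells (100%). Mean of n experiments from different cows, each run in triplicate.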

Cartilage tissue [3] = test: Antidegenerative activity against bovine cartilage explant assessed as inhibition of IL1-induced of GAG release at 0.1 mM for 1 day before IL-1 treatment measured after 6 days by colorimetric analysis relative to control; format: functional; conditions: Bos taurus
Method in brief: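 Articular cartilage explants from different cows, equilibrated 24 h, then cultured one day in DMEM + hydrolyzed lactalbumin + 50 μg/mL vitamin C + penicillin/streptomycin + ITS with or without compound (0.1 mM). GAG release then induced with 10 ng IL-1 and continued six days, medium changed every two days. Medium GAG measured by Blyscan colorimetric assay. GAG fold-increase versus minus-IL-1 control. Percent reduction relative to IL-1-only fold. Triplicates per experiment, mean of n experiments.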

[4] = Cytotoxicity against human articular chondrocytes assessed as metabolic activity at 10 uM by WST-1 assay; conditions: read-out: Activity
[5] = Antidegenerative activity against human cartilage explant assessed as inhibition of IL1-induced of GAG release at 10 uM for 1 day before IL-1 treatment measured after 6 days by colorimetric analysis relative to control; format: functional; conditions: Cartilage tissue
Method in brief: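 Human cartilage explants, equilibrated 24 h, then cultured one day in DMEM + hydrolyzed lactalbumin + 50 μg/mL vitamin C + penicillin/streptomycin + ITS with compound. 10 ng IL-1 then added and culture continued six days, medium replaced every two days. Medium GAG measured by Blyscan colorimetric assay. Percent reduction = (mean control − mean sample release)/control × 100, against a 0.25% DMSO + IL-1 control.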

[6] = Stability of compound in guinea pig serum assessed as hydrolysis after 17 hrs by NMR analysis; format: ADME, cell-free, Cavia porcellus
Method in brief: (§2)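 Prodrug disappearance followed by NMR in guinea pig or human serum at 37 °C, pH 7.0. Half-life taken from the apparent first-order rate constant, by linear regression of pseudo-first-order plots of prodrug concentration versus time.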

Serum = test: Stability of compound in human serum assessed as hydrolysis after 17 hrs by NMR analysis; format: ADME, cell-free; method in brief: as §2
[7] = Antidegenerative activity against human cartilage explant assessed as inhibition of IL1-induced of GAG release at 250 uM for 1 day before IL-1 treatment measured after 6 days by colorimetric analysis relative to control; format: functional; conditions: Cartilage tissue
Method in brief: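 Human explants: 24 h equilibration, 1 day preincubation with compound in DMEM/lactalbumin/vitamin C/ITS medium, then IL-1 10 ng for 6 days with medium renewed every two days. Compounds dissolved in DMSO, with a 0.25% DMSO control. GAG released measured colorimetrically (Blyscan). % reduction = (mean control release − mean sample release)/control release × 100.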

Cartilage tissue [8] = test: Antidegenerative activity against bovine cartilage explant assessed as inhibition of IL1-induced of GAG release at 1 mM for 1 day before IL-1 treatment measured after 6 days by colorimetric analysis relative to control; format: functional; conditions: Bos taurus
Method in brief: (§3)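 Articular cartilage explants from different cows, equilibrated 24 h, then cultured 1 day in DMEM with hydrolyzed lactalbumin, 50 μg/mL vitamin C, penicillin/streptomycin and ITS, with or without compound. IL-1 10 ng added; medium changed every two days; harvested 6 days later. GAG in medium by Blyscan colorimetric assay. Fold increase over minus-IL-1 control used to derive % reduction versus IL-1-only fold. Triplicate per experiment; mean and SE over n cows.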

[9] = Cytotoxicity against bovine articular chondrocytes assessed as cell viability at 10 mM by MTT assay relative to control; design: species or system Bos taurus; conditions: cattle, read-out: Activity; method in brief: as §1
Cartilage tissue [10] = test: Antidegenerative activity against bovine cartilage explant assessed as inhibition of IL1-induced of GAG release at 10 mM for 1 day before IL-1 treatment measured after 6 days by colorimetric analysis relative to control; format: functional; conditions: Bos taurus; method in brief: as §3
[11] = Cytotoxicity against human articular chondrocytes assessed as metabolic activity at 250 uM by WST-1 assay; conditions: read-out: Activity
Method in brief: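 Metabolic activity measured by WST-1 in parallel with the human explant assay and reported as a percentage.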

SMILES | viability at 100 µM [1] [%] | inhibition at 100 µM (Cartilage tissue [3]) [%] | viability at 10 µM [4] [%] | inhibition at 10 µM [5] [%] | further results
CCOC(=O)CN(C)P(=O)(Oc1ccc(OC)cc1)O[C@H]1[C@H](O)[C@@H](CO)O[C@H](O)[C@@H]1NC(C)=O (stereo partly specified) | 32 | -24.9 |  |  | viability at 1000 µM [2]: 80%
COc1ccc(OP(=O)(O[C@H]2[C@H](O)[C@@H](CO)O[C@H](O)[C@@H]2NC(C)=O)N2CCC[C@H]2C(=O)OC(C)C)cc1 (stereo partly specified) | 90 | 17.5 | 79.4 | 24.4 | 
CCC(C)OC(=O)[C@@H]1CCCN1P(=O)(Oc1ccc(OC)cc1)O[C@H]1[C@H](O)[C@@H](CO)O[C@H](O)[C@@H]1NC(C)=O (stereo partly specified) | 96 | -4.4 | 53.9 | 27.1 | viability at 1000 µM [2]: 7%
COc1ccc(OP(=O)(O[C@H]2[C@H](O)[C@@H](CO)O[C@H](O)[C@@H]2NC(C)=O)N2CCC[C@H]2C(=O)OC2CCCCC2)cc1 (stereo partly specified) |  | -9.6 |  |  | 
CCC[C@H](NP(=O)(Oc1ccc(OC)cc1)O[C@H]1[C@H](O)[C@@H](CO)O[C@H](O)[C@@H]1NC(C)=O)C(=O)OCC (stereo partly specified) | 93 | 11.8 |  |  | 
COc1ccc(OP(=O)(O[C@H]2[C@H](O)[C@@H](CO)O[C@H](O)[C@@H]2NC(C)=O)N2CCC[C@H]2C(=O)OC(C)(C)C)cc1 (stereo partly specified) | 91 | -8 |  |  | Stability [6]: Stable; viability at 1000 µM [2]: 5%; Stability (Serum): Stable
COC(=O)[C@@H](NP(=O)(Oc1ccc(OC)cc1)O[C@H]1[C@H](O)[C@@H](CO)O[C@H](O)[C@@H]1NC(C)=O)C(C)C (stereo partly specified) | 96 | -4.4 |  |  | 
COc1ccc(OP(=O)(O[C@H]2[C@H](O)[C@@H](CO)O[C@H](O)[C@@H]2NC(C)=O)N2CCC[C@H]2C(=O)OCc2ccccc2)cc1 (stereo partly specified) |  |  | 115 | 28.8 | 
CCOC(=O)[C@@H]1CCCN1P(=O)(Oc1ccc(OC)cc1)O[C@H]1[C@H](O)[C@@H](CO)O[C@H](O)[C@@H]1NC(C)=O (stereo partly specified) |  |  | 66.4 | 38 | 
CCCCOC(=O)[C@@H]1CCCN1P(=O)(Oc1ccc(OC)cc1)O[C@H]1[C@H](O)[C@@H](CO)O[C@H](O)[C@@H]1NC(C)=O (stereo partly specified) |  |  | 87.1 | 30.4 | 
CCOC(=O)[C@@H]1CCCN1P(=O)(Oc1ccc(OC)cc1)O[C@H]1[C@H](O)[C@@H](NC(C)=O)[C@H](O)O[C@@H]1CO (stereo partly specified) |  |  | 107 | 17.4 | 
COc1ccc(OP(=O)(N[C@@H](C)C(=O)OCc2ccccc2)O[C@H]2[C@H](O)[C@@H](CO)O[C@H](OC)[C@@H]2NC(C)=O)cc1 (stereo partly specified) | 78 | -19 |  |  | 
COc1ccc(OP(=O)(N[C@H](C(=O)OCc2ccccc2)C(C)C)O[C@H]2[C@H](O)[C@@H](CO)O[C@H](OC)[C@@H]2NC(C)=O)cc1 (stereo partly specified) | 99 | 9.4 |  |  | 
CCOC(=O)[C@@H]1CCCN1P(=O)(Oc1ccc(OC)cc1)O[C@H]1[C@H](O)[C@@H](CO)O[C@H](OC)[C@@H]1NC(C)=O (stereo partly specified) | 62 | -53.7 |  |  | 
CCOC(=O)[C@@H](NP(=O)(Oc1ccc(OC)cc1)O[C@H]1[C@H](O)[C@@H](CO)O[C@H](OC)[C@@H]1NC(C)=O)C(C)C (stereo partly specified) | 85 | -52.5 |  |  | 
CCOC(=O)CN(C)P(=O)(Oc1ccc(OC)cc1)O[C@H]1[C@H](O)[C@@H](CO)O[C@H](OC)[C@@H]1NC(C)=O (stereo partly specified) | 100 | -23.2 |  |  | 
N[C@H]1C(O)O[C@H](CO)[C@@H](O)[C@@H]1O (stereo partly specified) [GLUCOSAMINE] | 106 | 0.8 | 107 | 10.3 | inhibition at 250 µM [7]: 14.1%; inhibition at 1000 µM (Cartilage tissue [8]): 3.4%; viability at 1000 µM [2]: 88%; viability at 10000 µM [9]: 56%; inhibition at 10000 µM (Cartilage tissue [10]): 19%; viability at 250 µM [11]: 85.3%
CC(=O)N[C@@H]1[C@@H](O)[C@H](O)[C@@H](CO)O[C@H]1O [N-ACETYLGLUCOSAMINE] | 107 | 5.4 |  |  | inhibition at 1000 µM (Cartilage tissue [8]): -1%; viability at 1000 µM [2]: 70%; viability at 10000 µM [9]: 61%; inhibition at 10000 µM (Cartilage tissue [10]): 9.3%
